ChEMBL document CHEMBL1132342, “Novel hypotensive agents from Verbesina caracasana. 6. Synthesis and pharmacology of caracasandiamide” (1999)
Where “and” joins values, the source holds several entries; their conditions need not be identical. Equal entries are not always repeated.

Assays:
[1] = system: Rattus norvegicus; assay: Maximum rate of rise of the left ventricular isovolumetric pressure was measured after iv administration of 1600 ug/Kg in the presence of noradrenaline (agonist) in anesthetized rats; type: functional, Heart left ventricle
Method in brief: (§1)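 Anesthetized male Wistar rats, two groups of 8, received 400 or 1600 µg/kg iv. Before and after this dose, iv agonist challenges were given: noradrenaline 1 µg/kg, adrenaline, acetylcholine 2.50 µg/kg, or isoprenaline. Systolic/diastolic BP, heart rate and dP/dt responses were recorded before (control) and after dosing; significance was set at p < 0.05 versus control.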

[2] = system: Rattus norvegicus; assay: Change in respiratory frequency after iv administration of 400 ug/Kg in anesthetized rats; type: functional
Method in brief: (§2)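 Male Wistar rats (299 ± 3 g) were anesthetized with ethylurethane ip, tracheally cannulated and breathing spontaneously, at 37 °C, and stabilized for 60 min. Doses of 50-3200 µg/kg (ratio 2.0) in saline were injected by femoral vein, 50 µL each. Recordings: femoral arterial BP, electromagnetic abdominal-aortic flow, SV from integrated pulsatile flow, polygraphic RF. Peak changes, mean ± SE, n = 12 (n = 7 at 3200).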

[3] = system: Rattus norvegicus; assay: Change in heart rate after iv administration of 1600 ug/Kg in the presence of noradrenaline (agonist) in anesthetized rats; type: functional
Method in brief: (§3)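 Urethane-anesthetized male Wistar rats (16 rats, two equal groups) received 400 or 1600 µg/kg compound iv. Cardiovascular responses to iv agonist boluses (noradrenaline 1 µg/kg, acetylcholine 2.50 µg/kg, adrenaline, isoprenaline) were measured before and after compound dosing. Peak responses are given as mean ± SE; p < 0.05 versus control mean.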

[4] = system: Rattus norvegicus; assay: Change in diastolic blood pressure after iv administration of 50 ug/Kg in anesthetized rats; type: functional, Artery
Method in brief: (§4)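 Adult male Wistar rats under ip ethylurethane (10% w/v in saline, 1 mL/kg) with tracheal cannula and spontaneous breathing, kept at 37 °C. Arterial BP was recorded by femoral artery catheter; compound in saline (50 µL) was given via femoral vein at 50–3200 µg/kg, ratio 2.0. Peak change is given as mean ± SE, n = 12 (n = 7 at 3200 µg/kg).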

[5] = system: Rattus norvegicus; assay: Change in heart rate after iv administration of 100 ug/Kg in anesthetized rats; type: functional; method in brief: as §4
[6] = system: Rattus norvegicus; assay: Change in diastolic blood pressure after iv administration of 800 ug/Kg compound (treatment with hexamethonium (5 mg/Kg, iv)in anesthetized rats; type: functional, Artery
Method in brief: (§5)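 In anesthetized male Wistar rats, responses to iv compound (200–1600 µg/kg, ratio 2.0) were measured alone and under three pretreatments: continuous iv papaverine infusion (1 mg/kg/min), ip reserpine (5 mg/kg/day for 2 days), or iv hexamethonium (5 mg/kg). Peak changes are given as mean ± SE, n = 6 per group; p < 0.05 versus control.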

[7] = system: Rattus norvegicus; assay: Change in heart rate after iv administration of 1600 ug/Kg in the presence of acetylcholine (agonist) in anesthetized rats; type: functional; method in brief: as §3
[8] = system: Rattus norvegicus; assay: Change in diastolic blood pressure after iv administration of 800 ug/Kg compound (treatment with reserpine(5 mg/kg/day for 2 days, ip)in anesthetized rats; type: functional, Artery; method in brief: as §5
[9] = system: Rattus norvegicus; assay: Maximum rate of rise of the left ventricular isovolumetric pressure was measured after iv administration of 1600 ug/Kg compound (treatment with papaverine(1 mg/Kg/min, iv)in anesthetized rats; type: functional, Heart left ventricle
Method in brief: (§6)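 Anesthetized rats, n = 6 per group, received iv doses of 200–1600 µg/kg (ratio 2.0) either alone (control) or under pretreatment: continuous iv papaverine infusion 1 mg/kg/min, reserpine 5 mg/kg/day ip for 2 days, or hexamethonium 5 mg/kg iv. Peak changes in BP, heart rate and dP/dt recorded; means ± SE, p < 0.05 versus control.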

[10] = system: Rattus norvegicus; assay: Change in systolic blood pressure after iv administration of 800 ug/Kg in anesthetized rats; type: functional, Artery
Method in brief: (§7)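 Urethane-anesthetized (10% w/v, […] ip in saline) adult male Wistar rats, trachea cannulated, breathing spontaneously, 37 °C. Femoral artery catheter for blood pressure, femoral vein for dosing. Sequential iv doses 50–3200 µg/kg (ratio 2.0) in saline, each given after parameters returned to baseline. Peak changes recorded; means ± SE, n = 12 (n = 7 at 3200 µg/kg).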

[11] = system: Rattus norvegicus; assay: Change in diastolic blood pressure after iv administration of 4.12 uM/kg in anesthetized rats; type: functional, Artery
[12] = system: Rattus norvegicus; assay: Change in systolic blood pressure after iv administration of 4.12 uM/Kg in anesthetized rats; type: functional, Artery
Method in brief: (§8)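 Doses were 4.12 µM/kg (two agents), guanethidine 25, clonidine 0.108, hexamethonium 12, reserpine 8, papaverine 5 and histamine […]. Peak changes in systolic BP or HR were recorded.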

[13] = system: Rattus norvegicus; assay: Change in systolic blood pressure after iv administration of 4.12 uM/kg in anesthetized rats; type: functional, Artery; method in brief: as §8
[14] = system: Rattus norvegicus; assay: Maximum rate of rise of the left ventricular isovolumetric pressure after iv administration of 1600 ug/Kg compound (treatment with reserpine(5 mg/kg/day for 2 days, ip)in anesthetized rats; type: functional, Heart left ventricle; method in brief: as §6
[15] = system: Rattus norvegicus; assay: Change in systolic blood pressure after iv administration of 200 ug/Kg in anesthetized rats; type: functional, Artery; method in brief: as §2
[16] = system: Rattus norvegicus; assay: Maximum rate of rise of the left ventricular isovolumetric pressure was measured after iv administration of 200 ug/Kg in anesthetized rats; type: functional, Heart left ventricle; method in brief: as §7
[17] = system: Rattus norvegicus; assay: Change in heart rate after iv administration of 400 ug/Kg in anesthetized rats; type: functional; method in brief: as §4
[18] = system: Rattus norvegicus; assay: Maximum rate of rise of the left ventricular isovolumetric pressure was measured after iv administration of 400 ug/Kg in the presence of noradrenaline (agonist) in anesthetized rats; type: functional, Heart left ventricle; method in brief: as §1
[19] = system: Rattus norvegicus; assay: Change in mean aortic flow after iv administration of 200 ug/Kgin anesthetized rats; type: functional; method in brief: as §2
[20] = system: Rattus norvegicus; assay: Change in diastolic blood pressure after iv administration of 400 ug/Kg in the presence of adrenaline (agonist) in anesthetized rats; type: functional, Artery; method in brief: as §3
[21] = system: Rattus norvegicus; assay: Change in stroke volume after iv administration of 400 ug/Kg in anesthetized rats; type: functional; method in brief: as §2
[22] = system: Rattus norvegicus; assay: Change in systolic blood pressure after iv administration of 400 ug/Kg in the presence of acetylcholine (agonist) in anesthetized rats; type: functional, Artery; method in brief: as §1
[23] = system: Rattus norvegicus; assay: Change in heart rate after iv administration of 400 ug/kg compound (treatment with hexamethonium (5 mg/kg, iv))in anesthetized rats; type: functional
Method in brief: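 Urethane-anesthetized male Wistar rats, 6 per group, received iv doses of 200-1600 µg/kg (ratio 2.0) given alone or under a pretreatment. Pretreatments were continuous iv papaverine infusion (1 mg/kg/min), reserpine 5 mg/kg/day ip for 2 days, or hexamethonium 5 mg/kg iv. Peak changes in femoral arterial BP and HR were recorded; values are mean ± SE.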

[24] = system: Rattus norvegicus; assay: Change in heart rate after iv administration of 1600 ug/kg compound (treatment with reserpine(5 mg/kg/day for 2 days, ip))in anesthetized rats; type: functional; method in brief: as §5
[25] = system: Rattus norvegicus; assay: Change in heart rate after iv administration of 1600 ug/Kg in the presence of adrenaline (agonist) in anesthetized rats; type: functional; method in brief: as §3

**Q.** What does the source list for `COc1ccc(C2C(c3ccc(OC)c(OC)c3)[C@H](C(=O)NCCCC/N=C(\N)NCC=C(C)C)[C@@H]2C(=O)NCCCC/N=C(\N)NCC=C(C)C)cc1OC` (some centres not stated) [CARACASANDIAMIDE]?
**A.** dP/dt [1]: 2225 mmHg s-1; Change in respiratory frequency [2]: -3 beats min-1 and -3%; Heart rate [3]: 13 beats min-1; BP [4]: 10 mmHg; Change in BP [4]: 13%; Change in heart rate [5]: -3%; Heart rate [5]: -10 beats min-1; BP [6]: -53 mmHg; Heart rate [7]: -34 beats min-1; BP [8]: -12 mmHg; dP/dt [9]: 3321 mmHg s-1; BP [10]: -30 mmHg; Change in BP [10]: -29%; BP [11]: -47 mmHg; BP [12]: -43 mmHg; BP [13]: -43 mmHg; dP/dt [14]: 1238 mmHg s-1; BP [15]: -14 mmHg; Change in BP [15]: -13%; Change in dP/dt [16]: 22%; dP/dt [16]: 1369 mmHg s-1; Change in heart rate [17]: -4%; Heart rate [17]: -16 beats min-1; dP/dt [18]: 5136 mmHg s-1; Mean aortic flow [19]: -14 mL/min; BP [20]: 5 mmHg; Change in stroke volume [21]: -23%; Stroke volume [21]: -46 µL; BP [22]: -27 mmHg; Heart rate [23]: -46 beats min-1; Heart rate [24]: -14 beats min-1; Heart rate [25]: 7 beats min-1
